In ChEMBL document CHEMBL1140100, “Flexible cyclic ethers/polyethers as novel P2-ligands for HIV-1 protease inhibitors: design, synthesis, biological evaluation, and protein-ligand X-ray studies” (J Med Chem, 2008):

What was measured:
[1] = biological target: Protease (Human immunodeficiency virus 1, UniProt Q9YQ12); assay: Inhibition of HIV1 protease
[2] = tested on: Human immunodeficiency virus 1; assay: Antiviral activity against multidrug-resistant HIV1 with protease L10I, K14R, R41K, M46L, I54V, L63P, A71V, V82A, L90M, I93L mutation in phytohemagglutininin-activated PBMC assessed as inhibition of p24Gag protein production; format: functional, organism-based
Procedure, shortened: (§1)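 Clinical HIV-1 isolates (ERS104pre as wild-type reference; multidrug-resistant isolates with the listed protease substitutions relative to consensus type B) were tested in phytohemagglutinin-activated human peripheral blood mononuclear cells. The endpoint was inhibition of p24Gag protein production, and IC50 was determined in triplicate.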

[3] = tested on: Human immunodeficiency virus 1; assay: Antiviral activity against multidrug-resistant HIV1 with protease L10I, K43T, M46L, I54V, L63P, A71V, V82A, L90M, Q92K mutation in phytohemagglutininin-activated PBMC assessed as inhibition of p24G protein production; format: functional, organism-based; procedure, shortened: as §1
[4] = tested on: Human immunodeficiency virus 1; assay: Antiviral activity against multidrug-resistant HIV1/A with protease mutation in phytohemagglutininin-activated PBMC assessed as inhibition of p24G protein production; format: functional, organism-based
[5] = tested on: Human immunodeficiency virus 1; assay: Antiviral activity against multidrug-resistant HIV1 with protease L10I, V11I, T12E, I15V, L19I, R41K, M46L, L63P, A71T, V82A, L90M mutation in phytohemagglutininin-activated PBMC assessed as inhibition of p24G protein production; format: functional, organism-based; procedure, shortened: as §1
[6] = tested on: Human immunodeficiency virus 1; assay: Antiviral activity against multidrug-resistant HIV1/C with protease mutation in phytohemagglutininin-activated PBMC assessed as inhibition of p24G protein production; format: functional, organism-based
[7] = tested on: Human immunodeficiency virus 1; assay: Antiviral activity against HIV1 LAI in human MT2 cells assessed as inhibition of virus-induced cytopathic effect; format: functional, organism-based; details: Human immunodeficiency virus 1, LAI
[8] = tested on: Human immunodeficiency virus 1; assay: Antiviral activity against multidrug-resistant HIV1 with protease L10I, K14R, L33I, M36I, M46I, F53I, K55R, I62V, L63P, A71V, G73S, V82A, L90M, I93L mutation in phytohemagglutininin-activated PBMC assessed as inhibition of p24G protein production; format: functional, organism-based; procedure, shortened: as §1
[9] = tested on: Human immunodeficiency virus 1; assay: Antiviral activity against HIV1 ERS104 with protease L63P mutation in phytohemagglutininin-activated PBMC assessed as inhibition of p24G protein production; format: functional, organism-based; procedure, shortened: as §1
[10] = tested on: Human immunodeficiency virus 1; assay: Antiviral activity against multidrug-resistant HIV1 with protease L10I, L24I, I33F, E35D, M36I, N37S, M46L, I54V, R57K, I62V, L63P, A71V, G73S, V82A mutation in phytohemagglutininin-activated PBMC assessed as inhibition of p24G protein production; format: functional, organism-based; procedure, shortened: as §1
[11] = read-out: ID50 (the source's name)

Chain of Protease (Q9YQ12 whole entry): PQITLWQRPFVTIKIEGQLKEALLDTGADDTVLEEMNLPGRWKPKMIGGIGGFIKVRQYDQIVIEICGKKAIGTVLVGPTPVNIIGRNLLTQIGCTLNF

Q: Which Ki [1] does the source give for `COc1ccc(S(=O)(=O)N(CC(C)C)C[C@@H](O)[C@H](Cc2ccccc2)NC(=O)OC2COCCOCCOC2)cc1` here?
A: The Ki was 16 nM.

Q: `COc1ccc(S(=O)(=O)N(CC(C)C)C[C@@H](O)[C@H](Cc2ccccc2)NC(=O)OC2CCCCCC2)cc1` was tested. Which Ki [1] did it give?
A: Its Ki is 27 nM.

Q: How did the Ki [1] turn out when `COc1ccc(S(=O)(=O)N(CC(C)C)C[C@@H](O)[C@H](Cc2ccccc2)NC(=O)OC2COCOC2)cc1` was run?
A: Its Ki is 0.041 nM.

Q: And the IC50 [2]?
A: The IC50 was 64 nM.

Q: What about the IC50 [3] of the same compound?
A: The IC50 was 110 nM.

Q: And the IC50 [4]?
A: The IC50 was 13 nM.

Q: And the IC50 [5]?
A: Its IC50 is 300 nM.

Q: What about the IC50 [6] of the same compound?
A: Its IC50 is 160 nM.

Q: And the IC50 ([7]; read-out: IC50)?
A: Its IC50 is 3.4 nM.

Q: What about the IC50 [8] of the same compound?
A: The IC50 was 230 nM.

Q: What about the IC50 [9] of the same compound?
A: Its IC50 is 6 nM.

Q: And the IC50 [10]?
A: Its IC50 is 330 nM.

Q: With `COc1ccc(S(=O)(=O)N(CC(C)C)C[C@@H](O)[C@H](Cc2ccccc2)NC(=O)O[C@@H]2CCCCOC2)cc1` as the compound, how does the Ki [1] read?
A: The Ki was 0.81 nM.

Q: How did the IC50 [2] turn out when `COc1ccc(S(=O)(=O)N(CC(C)C)C[C@@H](O)[C@H](Cc2ccccc2)NC(=O)O[C@@H]2CCOCOC2)cc1` was run?
A: The IC50 was 220 nM.

Q: And the IC50 [3]?
A: The IC50 was 250 nM.

Q: What about the IC50 [4] of the same compound?
A: The IC50 was 20 nM.

Q: What about the IC50 [5] of the same compound?
A: The IC50 was 360 nM.

Q: What about the IC50 [6] of the same compound?
A: Its IC50 is 210 nM.

Q: And the IC50 ([7]; read-out: IC50)?
A: The IC50 was 4.9 nM.

Q: And the IC50 [8]?
A: Its IC50 is 340 nM.

Q: What about the IC50 [9] of the same compound?
A: The IC50 was 20 nM.

Q: And the IC50 [10]?
A: The IC50 was 500 nM.

Q: For `COc1ccc(S(=O)(=O)N(CC(C)C)C[C@@H](O)[C@H](Cc2ccccc2)NC(=O)O[C@H]2CCCOCOC2)cc1`, which Ki [1] is on record?
A: The Ki was 0.15 nM.

Q: With `COc1ccc(S(=O)(=O)N(CC(C)C)C[C@@H](O)[C@H](Cc2ccccc2)NC(=O)O[C@H]2CCOCOC2)cc1` as the compound, how does the Ki [1] read?
A: Its Ki is 0.16 nM.

Q: And the IC50 ([7]; read-out: IC50)?
A: The IC50 was 30 nM.

Q: What does the source list for `CC(C)c1nc(CN(C)C(=O)N[C@H](C(=O)N[C@@H](Cc2ccccc2)C[C@H](O)[C@H](Cc2ccccc2)NC(=O)OCc2cncs2)C(C)C)cs1` [RITONAVIR]?
A: IC50 [2]: > 1000 nM; IC50 [3]: > 1000 nM; IC50 [4]: > 1000 nM; IC50 [5]: > 1000 nM; IC50 [6]: > 1000 nM; IC50 [8]: > 1000 nM; IC50 [9]: 34 nM; IC50 [10]: > 1000 nM

Q: `COc1ccc(S(=O)(=O)N(CC(C)C)C[C@@H](O)[C@H](Cc2ccccc2)NC(=O)O[C@H]2CCCOCC2)cc1` was tested. Which Ki [1] did it give?
A: Its Ki is 0.74 nM.

Q: Which results are given for `COc1ccc(S(=O)(=O)N(CC(C)C)C[C@@H](O)[C@H](Cc2ccccc2)NC(=O)OC2COCCOCOCCOC2)cc1`?
A: Ki [1]: 6.3 nM; IC50 ([7]; read-out: IC50): > 1000 nM

Q: For `CC(C)CN(C[C@@H](O)[C@H](Cc1ccccc1)NC(=O)O[C@H]1CCOC1)S(=O)(=O)c1ccc(N)cc1`, which IC50 [2] is on record?
A: The IC50 was 290 nM.

Q: What about the IC50 [3] of the same compound?
A: The IC50 was 300 nM.

Q: And the IC50 [4]?
A: Its IC50 is 100 nM.

Q: What about the IC50 [5] of the same compound?
A: The IC50 was 340 nM.

Q: What about the IC50 [6] of the same compound?
A: Its IC50 is 230 nM.

Q: And the IC50 [8]?
A: Its IC50 is 320 nM.

Q: And the IC50 [9]?
A: Its IC50 is 33 nM.

Q: What about the IC50 [10] of the same compound?
A: The IC50 was 430 nM.

Q: How did the IC50 [2] turn out when `CC(C)CN(C[C@@H](O)[C@H](Cc1ccccc1)NC(=O)O[C@H]1CO[C@H]2OCC[C@H]21)S(=O)(=O)c1ccc(N)cc1` was run?
A: The IC50 was 4 nM.

Q: What about the IC50 [4] of the same compound?
A: The IC50 was 3 nM.

Q: And the IC50 [7, 11]?
A: Its IC50 is 1.6 nM.

Q: What about the IC50 [8] of the same compound?
A: Its IC50 is 26 nM.

Q: What about the IC50 [9] of the same compound?
A: The IC50 was 3.5 nM.

Q: For `CC(C)(C)NC(=O)[C@@H]1CN(Cc2cccnc2)CCN1C[C@@H](O)C[C@@H](Cc1ccccc1)C(=O)N[C@H]1c2ccccc2C[C@H]1O`, which IC50 [2] is on record?
A: Its IC50 is over 1000 nM.

Q: What about the IC50 [3] of the same compound?
A: Its IC50 is over 1000 nM.

Q: What about the IC50 [4] of the same compound?
A: The IC50 was over 1000 nM.

Q: And the IC50 [5]?
A: The IC50 was 290 nM.

Q: What about the IC50 [6] of the same compound?
A: Its IC50 is over 1000 nM.

Q: And the IC50 [8]?
A: Its IC50 is over 1000 nM.

Q: What about the IC50 [9] of the same compound?
A: The IC50 was 26 nM.

Q: And the IC50 [10]?
A: Its IC50 is over 1000 nM.

Q: Which Ki [1] does the source give for `COc1ccc(S(=O)(=O)N(CC(C)C)C[C@@H](O)[C@H](Cc2ccccc2)NC(=O)OC2COCCS(=O)(=O)CCOC2)cc1` here?
A: The Ki was 1.9 nM.

Q: And the IC50 ([7]; read-out: IC50)?
A: The IC50 was over 1000 nM.

Q: For `COc1ccc(S(=O)(=O)N(CC(C)C)C[C@@H](O)[C@H](Cc2ccccc2)NC(=O)O[C@@H]2CCCOCOC2)cc1`, which Ki [1] is on record?
A: The Ki was 0.16 nM.

Q: For `COc1ccc(S(=O)(=O)N(CC(C)C)C[C@@H](O)[C@H](Cc2ccccc2)NC(=O)O[C@H]2CO[C@H]3OCC[C@H]32)cc1`, which IC50 [7, 11] is on record?
A: Its IC50 is 1.2 nM.

Q: `COc1ccc(S(=O)(=O)N(CC(C)C)C[C@@H](O)[C@H](Cc2ccccc2)NC(=O)OC2COCCN(C)CCOC2)cc1` was tested. Which Ki [1] did it give?
A: The Ki was 19 nM.

Q: And the IC50 ([7]; read-out: IC50)?
A: Its IC50 is over 1000 nM.

Q: For `COc1ccc(S(=O)(=O)N(CC(C)C)C[C@@H](O)[C@H](Cc2ccccc2)NC(=O)OC2COCCOCCOCCOC2)cc1`, which Ki [1] is on record?
A: Its Ki is 33 nM.
